NF-kB neuron act = NF-kB expression increase, human neuronal cells | fold change at 12.5 µM | NF-kB reporter expression; stronger effect = higher value | actives 1.6% (n = 190,000); in the data active means fold change above about 3.3
FLuc act counter = firefly luciferase counter-screen for stimulation assays. ATPlite luciferase biochemical, luminescence, 10 min; 0 = ATP-free wells, 1 = DMSO control. activation factor at 10 µM. 200,000 tested, under 10 active. P08659;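 active means luciferase activation factor, scaled between plate controls, of at least 2 with compound at 10 µM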
Target sequence (P08659 whole entry, looked up): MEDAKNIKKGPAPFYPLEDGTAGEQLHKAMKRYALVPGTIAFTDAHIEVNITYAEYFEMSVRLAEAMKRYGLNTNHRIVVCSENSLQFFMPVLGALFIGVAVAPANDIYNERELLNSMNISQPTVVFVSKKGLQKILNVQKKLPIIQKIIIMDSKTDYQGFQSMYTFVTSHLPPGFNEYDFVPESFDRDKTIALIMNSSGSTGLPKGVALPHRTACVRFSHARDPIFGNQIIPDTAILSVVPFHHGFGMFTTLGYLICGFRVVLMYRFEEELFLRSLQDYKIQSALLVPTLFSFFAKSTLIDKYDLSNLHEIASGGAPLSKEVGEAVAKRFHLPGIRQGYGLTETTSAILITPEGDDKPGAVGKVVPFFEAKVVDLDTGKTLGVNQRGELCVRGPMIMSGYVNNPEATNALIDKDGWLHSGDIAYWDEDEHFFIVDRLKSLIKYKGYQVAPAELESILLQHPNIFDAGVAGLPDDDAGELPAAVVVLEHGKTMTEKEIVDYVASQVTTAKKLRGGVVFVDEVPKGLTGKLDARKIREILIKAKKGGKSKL
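Assay system: Luciferase/luciferin detection reagent, cell-free biochemical luciferase assay / Also added: ATP substrate / Schedule: 10 min at ambient temperature / Measured by: luminescence measurement of luciferase light output / Benchmarks: low control with PBS replacing ATP, high control enzyme plus ATP without compound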
APP 5'UTR act = activates APP 5'UTR luciferase reporter; SH-SY5Y APP 5'UTR luciferase reporter, luminescence; zero percent = DMSO vehicle wells; activation, % at 2 µM; actives 1% (n = 190,000); AID 1276;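 active means activation above a set limit, based on mean plus 3 SD of controls, cut at about 140% in these data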
C8 TRAIL sens = caspase-8 TRAIL sensitization; AID 624354; NB7+C8 cells + TRAIL, ATPlite viability luminescence; actives 1% (n = 360,000); inhibition (viability loss, TRAIL sensitization), % at 10 µM;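 active means compounds causing at least 50% loss of cell viability in the single-dose screen, relative to plate controls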
PPC-1+TRAIL kill = PPC-1 cancer cell killing with TRAIL present | cell killing (% activity), % at 4 µM or 5 µM | PPC-1 cells + TRAIL, ATPLite viability luminescence | AID 1443 | actives 0.41% (n = 220,000);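 active means cell killing above 50% in the first pass at 4 µM, then a duplicate retest at 5 µM averaging 50% or more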
FLuc inh counter = Photinus pyralis luciferase inhibition counter-screen; P08659; ATPLite firefly luciferase biochemical luminescence, 10 min; inhibition, % at 10 µM; actives 1.5% (n = 200,000);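 active means inhibition above about 50% when tested at 10 µM, limit read from the data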
Each line names hits and unclear results; the compound was inactive in the other large screens. A selection: hits, their analogues and other compounds. The true share with any hit is near 2.2%.

Cc1cccc(-c2c(O)cc(=O)[nH]c2Cl)c1	NF-kB neuron act 5.9
O=C(/C=C/c1ccco1)Nc1nc(-c2ccccc2)cs1	none
Cc1ccc(S(=O)(=O)NNc2ccccc2)c(C)c1	none
Clc1cccc(/C(Cc2nc3ccccc3[nH]2)=N\Nc2ccccc2)c1	none
Cc1cc(NC(=O)COC(=O)c2ccccc2Cl)no1	none (no result: NF-kB neuron act, FLuc act counter, APP 5'UTR act, PPC-1+TRAIL kill, FLuc inh counter)
CSc1ccccc1-c1nnc(-c2ccc(C)cc2)o1	NF-kB neuron act 5.02, C8 TRAIL sens 61.7, FLuc inh counter 71.4
NC(=O)C1CCCN(C(=O)c2ccc3c(c2)NC(=O)CS3)C1 (stereo unspecified)	none (no result: NF-kB neuron act, FLuc act counter, APP 5'UTR act, PPC-1+TRAIL kill, FLuc inh counter)
CCC(=O)OCC(=O)N=c1sccn1Cc1ccc(C)cc1	none (no result: NF-kB neuron act, FLuc act counter, APP 5'UTR act, PPC-1+TRAIL kill, FLuc inh counter)
CSc1ccccc1-c1nnc(-c2ccccc2)o1	NF-kB neuron act 5.45, APP 5'UTR act 139.7, FLuc inh counter 64.2
Oc1ccccc1-c1cc(-c2ccccc2)no1	NF-kB neuron act 12.2, APP 5'UTR act 255.3, C8 TRAIL sens 44.6, FLuc inh counter 50.8
O=C(Nc1ccc(Cl)c(Cl)c1)c1ccc(Cl)c(Cl)c1	none (no result: NF-kB neuron act, FLuc act counter, APP 5'UTR act, FLuc inh counter)
CCCCN(C(=O)CSc1cc(C)c2ccccc2n1)c1c(N)n(Cc2ccccc2)c(=O)[nH]c1=O	none
Cc1cc(C)nc(Sc2nc(C)nc3c2oc2ccccc23)n1	NF-kB neuron act 7.44
COCC(=O)Nc1nnc(-c2ccc(C(C)(C)C)cc2)s1	NF-kB neuron act 8.37, APP 5'UTR act 141.7, FLuc inh counter 60.4
O=C(COC(=O)[C@@H]1CCCN1C(=O)c1cccs1)Nc1cccc([N+](=O)[O-])c1	none (no result: NF-kB neuron act, FLuc act counter, APP 5'UTR act, PPC-1+TRAIL kill, FLuc inh counter)
CCOC(=O)c1c(C)oc2c1c1c(c3ccccc32)OCN(Cc2cccnc2)C1	NF-kB neuron act 4.7
CCCC[n+]1ccn(C2=C([O-])c3ccccc3C(=O)/C2=N\S(=O)(=O)c2ccccc2)c1	C8 TRAIL sens 51.2
CC(=O)Nc1ccc(N=Nc2ccc(O)cc2)cc1	NF-kB neuron act 9.2
O=[N+]([O-])c1ccc2[nH]c(O)c(N=Nc3ccc(F)cc3)c2c1	none (no result: NF-kB neuron act, FLuc act counter, APP 5'UTR act, PPC-1+TRAIL kill, FLuc inh counter)
N/C(=N\OC(=O)CCCc1ccccc1)c1ccccn1	FLuc inh counter 60.2
Cc1ccccc1C(=O)Nc1nnc(-c2ccco2)s1	NF-kB neuron act 3.72, APP 5'UTR act 140.8
NC(=O)c1ccc(=O)n(Cc2ccc(Cl)cc2Cl)c1	none (no result: NF-kB neuron act, FLuc act counter, APP 5'UTR act, PPC-1+TRAIL kill, FLuc inh counter)
CCn1c(C)nc2cc(NC(=O)Nc3cccc(C(C)=O)c3)ccc21	C8 TRAIL sens 56 (no result: NF-kB neuron act, FLuc act counter, APP 5'UTR act, PPC-1+TRAIL kill, FLuc inh counter)
COc1ccc(-c2ccc3c(c2)O[C@H](CN(C)C(=O)Nc2ccccc2F)[C@@H](C)CN([C@H](C)CO)S3(=O)=O)cc1	none (no result: NF-kB neuron act, FLuc act counter, APP 5'UTR act, PPC-1+TRAIL kill, FLuc inh counter)
COc1cccc(NC(=O)COc2ccccc2C(N)=O)c1	FLuc inh counter 68
C#Cc1ccccc1OCCCN1CCC(C(O)(c2ccccc2)c2ccccc2)CC1	C8 TRAIL sens 93 (no result: NF-kB neuron act, FLuc act counter, APP 5'UTR act, PPC-1+TRAIL kill, FLuc inh counter)
CN(C)c1ncnc2c1ccn2C1OC(CO)C(O)C1O (stereo unspecified)	C8 TRAIL sens 78.2 (no result: NF-kB neuron act, FLuc act counter, APP 5'UTR act, PPC-1+TRAIL kill, FLuc inh counter)
CCOC(=O)N1CCN(C(=O)CSCC(=O)Nc2nc(-c3ccc(-c4ccccc4)cc3)cs2)CC1	C8 TRAIL sens 61.8
Cc1ccc2nc(C(=O)N3CCCC(Nc4ccc(F)cc4)C3)cn2c1 (stereo unspecified)	none (no result: NF-kB neuron act, FLuc act counter, APP 5'UTR act, PPC-1+TRAIL kill, FLuc inh counter)
O=C(Nc1ccc(SC(F)F)cc1)C1=COCCO1	NF-kB neuron act 5.2, APP 5'UTR act 201
Cc1cccc(NC(=O)c2cc3ccccc3c(=O)o2)n1	C8 TRAIL sens 60 (no result: NF-kB neuron act, FLuc act counter, APP 5'UTR act, PPC-1+TRAIL kill, FLuc inh counter)
CCCC(=O)OCCNc1cc(Sc2nccn2C)c2nonc2c1[N+](=O)[O-]	C8 TRAIL sens 57
c1ccc(-c2cnc(-c3ccccc3)nc2)cc1	NF-kB neuron act 9.4, C8 TRAIL sens 75, FLuc inh counter 66
COCCN(C(=O)COC(=O)c1c(NC(C)=O)sc(C)c1C)c1c(N)n(Cc2ccccc2)c(=O)[nH]c1=O	C8 TRAIL sens 50.7 (no result: NF-kB neuron act, FLuc act counter, APP 5'UTR act, PPC-1+TRAIL kill, FLuc inh counter)
CCOC(=O)Cc1csc(NC(=O)CSc2nnc3ccccn23)n1	none
CCN(CC)c1ccc(NC(=O)Nc2cccc(C(C)=O)c2)cc1	FLuc inh counter 52
Clc1ccc(CN=C2Nc3ccccc3CS2)cc1	NF-kB neuron act 4.81
Cc1ccc(CN=C2Nc3ccccc3CS2)cc1	NF-kB neuron act 6.76, APP 5'UTR act 143.2, FLuc inh counter 81.0
Cc1ccc(-c2cc(-c3ccccc3)no2)c(O)c1	NF-kB neuron act 3.67, APP 5'UTR act 276.1, C8 TRAIL sens 78.3, FLuc inh counter 87.0
O=C(C[n+]1ccccc1)N/N=C/c1ccc(Br)cc1	none (no result: NF-kB neuron act, FLuc act counter, APP 5'UTR act, PPC-1+TRAIL kill, FLuc inh counter)
O=C(CSc1nnc(-c2ccccc2)n1-c1ccccc1)c1cccs1	none
COC(=O)[C@@H]1Cc2c([nH]c3ccccc23)C(C)(C)N1C(=O)CCl	C8 TRAIL sens 95.6 (no result: NF-kB neuron act, FLuc act counter, APP 5'UTR act, PPC-1+TRAIL kill, FLuc inh counter)
O=S(=O)(c1ccc(Br)cc1)N1CCN(c2ccc3nnc(-c4ccccc4)n3n2)CC1	C8 TRAIL sens 50.9
S=c1[nH]nc(-c2ccc3ccccc3n2)n1-c1cc(Cl)cc(Cl)c1	FLuc inh counter 70
c1ccc(-c2cn3c(n2)CCC3)cc1	none
C=CCOc1ccc2c(OC)c3ccoc3nc2c1OC	FLuc inh counter 54
Cc1cc(F)cc(-c2cc(C(=O)NCc3ccco3)[nH]n2)c1	none (no result: NF-kB neuron act, FLuc act counter, APP 5'UTR act, PPC-1+TRAIL kill, FLuc inh counter)
CN(C)c1cccc(-c2nnc(SCCCC#N)o2)c1	APP 5'UTR act 153.7, FLuc inh counter 55.5
Cn1cc(Cl)c(C(=O)Nc2nc3ccccc3s2)n1	NF-kB neuron act 4.4, APP 5'UTR act 146, FLuc inh counter 61
O=C(Nc1nc(=O)c2ccccc2s1)c1ccc(F)cc1	C8 TRAIL sens 54.8, FLuc inh counter 53.7
CN(C)S(=O)(=O)c1cccc(C(=O)OCC(=O)Nc2sccc2C#N)c1	none

High-throughput results deposited in PubChem BioAssay by several laboratories.
